Measured values from ChEMBL document CHEMBL3351780, “Novel hybrids of metronidazole and quinolones: synthesis, bioactive evaluation, cytotoxicity, preliminary antimicrobial mechanism and effect of metal ions on their transportation by human serum albumin” (Eur J Med Chem, 2014).
In brackets after ≈: the same amount, converted by molar mass.

How the values were obtained:
Assay type in all cases: functional
Micrococcus luteus = test: Antibacterial activity against Micrococcus luteus by two-fold serial dilution method
Outline: (§1)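 Standard two-fold serial dilution in 96-well microtest plates following NCCLS. Top dilutions printed as 32, 16, 8, 4, 2, 1, 0.5 ug/mL. Wells inoculated and held at 37 °C for 24 h. Growth judged visually and by spectrophotometer, in triplicate. MIC is the lowest concentration giving complete growth inhibition.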

Staphylococcus aureus [1] = test: Antibacterial activity against methicillin-resistant Staphylococcus aureus N315 by two-fold serial dilution method
Outline: (§2)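 MIC read as the lowest concentration giving complete growth inhibition. Two-fold serial dilutions were made in 96-well plates following NCCLS, giving a series down to 0.5 µg/mL (…32, 16, 8, 4, 2, 1, 0.5). Plates were inoculated and incubated at 37 °C for 24 h. A DMSO-with-inoculum control without drug was included. Growth was monitored visually and spectrophotometrically, in triplicate.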

Staphylococcus aureus [2] = test: Antibacterial activity against Staphylococcus aureus ATCC 25923 by two-fold serial dilution method; outline: as §1
Bacillus spizizenii = test: Antibacterial activity against Bacillus subtilis ATCC 6633 by two-fold serial dilution method; outline: as §1
Pseudomonas aeruginosa = test: Antibacterial activity against Pseudomonas aeruginosa by two-fold serial dilution method; outline: as §1
Escherichia coli = test: Antibacterial activity against Escherichia coli DH52 by two-fold serial dilution method; outline: as §1
Shigella dysenteriae = test: Antibacterial activity against Shigella dysenteriae by two-fold serial dilution method; outline: as §2
[3] = Antibacterial activity against Eberthella typhosa by two-fold serial dilution method; outline: as §2
Cyberlindnera jadinii = test: Antifungal activity against Candida utilis after 24 hrs by microbroth dilution method; settings: Williopsis jadinii
Outline: (§3)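 Spore suspension prepared in sterile distilled water from one-day-old cultures on Sabouraud agar, final 1-5 x 10^3 spores/mL. Compounds were serially diluted in RPMI 1640 to give eleven dilutions. Incubation at 35 °C for 24 h. Growth read visually and spectrophotometrically, in triplicate. MIC is the lowest concentration with complete inhibition.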

Saccharomyces cerevisiae = test: Antifungal activity against Saccharomyces cerevisiae after 24 hrs by microbroth dilution method; outline: as §3
Candida albicans = test: Antifungal activity against Candida albicans ATCC 76615 after 24 hrs by microbroth dilution method; settings: ATCC 76615, 24 h; outline: as §3
Pichia norvegensis = test: Antifungal activity against Candida mycoderma after 24 hrs by microbroth dilution method

Row | Compound | MIC (Micrococcus luteus) [µg/mL] | MIC (Staphylococcus aureus [1]) [µg/mL] | MIC (Staphylococcus aureus [2]) [µg/mL] | MIC (Bacillus spizizenii) [µg/mL] | MIC (Pseudomonas aeruginosa) [µg/mL] | MIC (Escherichia coli) [µg/mL] | MIC (Shigella dysenteriae) [µg/mL] | MIC [3] [µg/mL] | MIC (Cyberlindnera jadinii) [µg/mL] | MIC (Saccharomyces cerevisiae) [µg/mL] | MIC (Candida albicans) [µg/mL] | MIC (Pichia norvegensis) [µg/mL]
1 | CCOC(=O)c1cn(CC(O)Cn2c([N+](=O)[O-])cnc2C)c2ccc(OC)cc2c1=O (racemic) | 256 (≈ 595 µM) | 8 (≈ 18.6 µM) | 16 (≈ 37.2 µM) | 8 (≈ 18.6 µM) | 64 (≈ 149 µM) | 8 (≈ 18.6 µM) | 32 (≈ 74.3 µM) | 16 (≈ 37.2 µM) | 256 (≈ 595 µM) | 2 (≈ 4.65 µM) | 8 (≈ 18.6 µM) | 256 (≈ 595 µM)
2 | CCOC(=O)c1cn(CC2CO2)c2ccc(C)cc2c1=O (racemic) |  |  |  | 64 (≈ 223 µM) |  |  |  | 2 (≈ 6.96 µM) |  |  |  | 8 (≈ 27.8 µM)
3 | CCOC(=O)c1cn(CC(O)Cn2cnc([N+](=O)[O-])c2)c2ccc(OC)cc2c1=O (racemic) | 512 (≈ 1230 µM) | 4 (≈ 9.61 µM) | 4 (≈ 9.61 µM) | 64 (≈ 154 µM) | 64 (≈ 154 µM) | 2 (≈ 4.8 µM) | 32 (≈ 76.9 µM) | 256 (≈ 615 µM) | 8 (≈ 19.2 µM) | 4 (≈ 9.61 µM) | 16 (≈ 38.4 µM) | 512 (≈ 1230 µM)
4 | CCOC(=O)c1cn(CC(O)Cn2cnc([N+](=O)[O-])c2)c2c(F)cccc2c1=O (racemic) | 64 (≈ 158 µM) | 8 (≈ 19.8 µM) | 256 (≈ 633 µM) | 32 (≈ 79.1 µM) | 32 (≈ 79.1 µM) | 32 (≈ 79.1 µM) | 16 (≈ 39.6 µM) | 32 (≈ 79.1 µM) | 16 (≈ 39.6 µM) | 256 (≈ 633 µM) | 128 (≈ 317 µM) | 256 (≈ 633 µM)
5 | CCOC(=O)c1cn(CC(O)Cn2cnc([N+](=O)[O-])c2)c2ccc(F)cc2c1=O (racemic) | 4 (≈ 9.89 µM) | 16 (≈ 39.6 µM) | 32 (≈ 79.1 µM) | 8 (≈ 19.8 µM) | 8 (≈ 19.8 µM) | 16 (≈ 39.6 µM) | 32 (≈ 79.1 µM) | 32 (≈ 79.1 µM) | 16 (≈ 39.6 µM) | 16 (≈ 39.6 µM) | 32 (≈ 79.1 µM) | 32 (≈ 79.1 µM)
6 | CCOC(=O)c1cn(CC(O)Cn2c([N+](=O)[O-])cnc2C)c2c(F)cc(F)cc2c1=O (racemic) | 4 (≈ 9.17 µM) | 16 (≈ 36.7 µM) | 8 (≈ 18.3 µM) | 32 (≈ 73.3 µM) | 4 (≈ 9.17 µM) | 4 (≈ 9.17 µM) | 16 (≈ 36.7 µM) | 4 (≈ 9.17 µM) | 64 (≈ 147 µM) | 64 (≈ 147 µM) | 128 (≈ 293 µM) | 64 (≈ 147 µM)
